In publication PMC2115978 (The Journal of Cell Biology, 1990):
Like-named read-outs stand apart in the source and are kept apart here.

What was measured:
[1] = tested on: endosomal insulin degrading activity (GE fraction); assay type: biochemical, rat; details: for effect on endosomal 125I-insulin degradation (in words): concentrations as in Tables I and II
insulin receptor = insulin receptor (Rattus norvegicus, UniProt P15127); assay: PEG precipitation of insulin-receptor complexes in endosomes; assay type: binding; details: for effect on insulin dissociation from receptor: 15 min, presence or absence of ATP, PCMB 1 mM
Chain of insulin receptor (P15127 27-759 limits assumed): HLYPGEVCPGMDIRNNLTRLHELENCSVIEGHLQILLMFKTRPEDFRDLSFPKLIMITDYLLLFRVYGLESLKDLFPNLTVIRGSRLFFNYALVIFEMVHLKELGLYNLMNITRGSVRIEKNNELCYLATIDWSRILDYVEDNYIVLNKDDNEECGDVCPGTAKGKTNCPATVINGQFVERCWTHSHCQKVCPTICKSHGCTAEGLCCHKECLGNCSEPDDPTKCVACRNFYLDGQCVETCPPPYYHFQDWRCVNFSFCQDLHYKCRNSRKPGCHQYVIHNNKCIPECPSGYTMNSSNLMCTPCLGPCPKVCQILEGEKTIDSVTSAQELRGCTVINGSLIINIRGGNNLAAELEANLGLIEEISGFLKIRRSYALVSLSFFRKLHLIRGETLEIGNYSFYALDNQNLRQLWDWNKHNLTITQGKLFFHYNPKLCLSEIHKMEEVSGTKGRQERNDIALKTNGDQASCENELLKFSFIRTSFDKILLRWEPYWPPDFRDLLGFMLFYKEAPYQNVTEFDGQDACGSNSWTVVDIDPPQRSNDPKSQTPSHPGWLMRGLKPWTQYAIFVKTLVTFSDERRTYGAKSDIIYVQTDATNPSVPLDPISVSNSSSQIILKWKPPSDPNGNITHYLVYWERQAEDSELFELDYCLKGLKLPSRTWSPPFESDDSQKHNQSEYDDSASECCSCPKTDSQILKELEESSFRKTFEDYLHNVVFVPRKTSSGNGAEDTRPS
Chain of insulin receptor (P15127 764-1383 partner limits assumed): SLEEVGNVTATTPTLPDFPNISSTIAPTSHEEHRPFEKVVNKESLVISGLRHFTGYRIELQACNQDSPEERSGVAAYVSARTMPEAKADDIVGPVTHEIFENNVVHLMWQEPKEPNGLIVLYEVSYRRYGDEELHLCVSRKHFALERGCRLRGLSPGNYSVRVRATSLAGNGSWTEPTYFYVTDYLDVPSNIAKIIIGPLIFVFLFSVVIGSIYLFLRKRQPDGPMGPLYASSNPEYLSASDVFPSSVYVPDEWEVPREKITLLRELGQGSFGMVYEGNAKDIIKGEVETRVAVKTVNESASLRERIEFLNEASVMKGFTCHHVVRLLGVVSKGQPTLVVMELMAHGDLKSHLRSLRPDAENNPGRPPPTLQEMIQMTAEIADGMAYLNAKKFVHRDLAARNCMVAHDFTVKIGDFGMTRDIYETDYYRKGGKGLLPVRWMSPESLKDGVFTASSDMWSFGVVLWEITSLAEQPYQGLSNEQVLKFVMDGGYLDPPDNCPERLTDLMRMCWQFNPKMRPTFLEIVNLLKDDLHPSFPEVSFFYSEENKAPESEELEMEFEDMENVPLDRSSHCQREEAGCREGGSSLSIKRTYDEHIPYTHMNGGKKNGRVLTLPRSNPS

macrophage endosomes = details: identical cell-free system; cited from earlier work
[2] = tested on: endosomal protease(s) of rat liver endosomes (GE fraction); assay type: in vitro ADME; details: mean ± SD, n = 3; for degradation within isolated endosomes by acid precipitation: cell-free system, 37C, up to 60 min, 10% TCA
[3] = Internalization of injected 125I-insulin into GE fraction of liver; assay type: in vivo, rat; details: 5 min after portal vein injection, 100 ng/100 g bw; mean ± SD, n = 9
[4] = cited from earlier work
[5] = tested on: endosomal protease(s) of rat liver endosomes (GE fraction); assay: Sephadex G-50 chromatography of radioactivity acid-extracted from endosomes; assay type: in vitro ADME
EGF receptor = details: freshly prepared endosomes; ref 49a; cited from earlier work
[6] = tested on: GE fraction proton translocase activity; assay: Cell-free ATP-dependent acidification assay; assay type: biochemical, rat; details: 1 µM added at end of incubation; acridine orange absorbance 492/540 nm
Method in brief: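 Pelleted at 16,000 g for 1 h, Dounce-resuspended, equilibrated 3-6 h at 4°C. Acridine orange 6 µM, ATP 0.4 mM (final); initial quench rates recorded. Test compound 1 µM added after incubation.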

prolactin receptor = target: T1, prolactin receptor (Rattus norvegicus, UniProt P05710); assay: Prolactin dissociation from its receptor in endosomes; assay type: binding
T1 sequence (P05710 20-310 isoform P05710-3 limits assumed): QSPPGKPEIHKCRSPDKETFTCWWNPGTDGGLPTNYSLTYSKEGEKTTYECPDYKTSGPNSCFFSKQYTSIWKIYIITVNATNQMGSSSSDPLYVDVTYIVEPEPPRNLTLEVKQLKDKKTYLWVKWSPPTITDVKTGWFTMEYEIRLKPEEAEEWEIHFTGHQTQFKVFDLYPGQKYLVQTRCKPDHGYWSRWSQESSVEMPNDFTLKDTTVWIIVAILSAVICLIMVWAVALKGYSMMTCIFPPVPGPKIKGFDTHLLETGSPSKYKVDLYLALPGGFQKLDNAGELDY

[7] = Table II, nucleotide 10 mM (in place of ATP), 0-30 min, mean ± SD, n = 3
[8] = Table I, 1 mM, acid solubility at 30 min, mean ± SD of 3 experiments
[9] = Table II, 10 µM, 0-30 min, mean ± SD, n = 3
[10] = Table II, 1 mM, 0-30 min, mean ± SD, n = 3
[11] = Table II, 50 µM, 0-30 min, mean ± SD, n = 3
[12] = Table II, 2 mM, 0-30 min, mean ± SD, n = 3

O=C(O)CN(CCN(CC(=O)O)CC(=O)O)CC(=O)O [EDTA]
effect on endosomal 125I-insulin degradation (in words) ([1]; 30 min): no significant effect

Nc1nc2c(ncn2[C@@H]2O[C@H](COP(=O)(O)OP(=O)(O)OP(=O)(O)O)[C@@H](O)[C@H]2O)c(=O)[nH]1 [GTP]
125I-insulin degraded (percentage of control) [1, 7]: 52.8%

Triton X-100
125I-insulin degraded (percentage of control) ([1]; Table I, detergent 0.1%, 30 min, mean ± SD of 3 experiments): 22.9% | effect on endosomal 125I-insulin degradation (in words) ([1]; 30 min): Significant inhibition

[O]=[V]([O-])([O-])[O-] [Vanadate]
125I-insulin degraded (percentage of control) ([1]; Table II, 100 µM, 0-30 min, mean ± SD, n = 3): 99.9% | effect on endosomal 125I-insulin degradation (in words) ([1]; 30 min): little effect

c1cnc2c(c1)ccc1cccnc12 [1,10-Phenanthroline, 1,10-phenanthroline]
inhibition of 125I-insulin degradation ([1]; 1 mM, 30 min): 91% | 125I-insulin degraded (percentage of control) [1, 8]: 8.8% | effect on endosomal 125I-insulin degradation (in words) ([1]; 30 min): Significant inhibition | effect on insulin dissociation from receptor (insulin receptor): inhibited

CC[C@H]1/C=C/C=C/C[C@@H](C)[C@H](O)[C@@](C)(O)C(=O)[C@@H](C)[C@H](O)[C@@H](C)C(=O)[C@@H](C)[C@H](O)[C@@H](C)/C=C/C(=O)O[C@@H]2[C@H](C)[C@H](CC1)O[C@]1(CC[C@H](C)[C@H](C[C@@H](C)O)O1)[C@H]2C [Oligomycin]
125I-insulin degraded (percentage of control) ([1]; Table II, 5 µg/ml, 0-30 min, mean ± SD, n = 3): 90.2% | effect on endosomal 125I-insulin degradation (in words) ([1]; 30 min): little effect

Pepstatin
effect on degradation of mannose-BSA in macrophage endosomes (macrophage endosomes): inhibition of degradation | effect on endosomal 125I-insulin degradation (in words) ([1]; 30 min): no significant effect

Bacitracin
inhibition of 125I-insulin degradation ([1]; 5 mg/ml, 30 min): 40% | effect on endosomal 125I-insulin degradation (in words) ([1]; 30 min): Significant inhibition

O=S(=O)(F)Cc1ccccc1 [PMSF]
effect on degradation of mannose-BSA in macrophage endosomes (macrophage endosomes): inhibition of degradation | 125I-insulin degraded (percentage of control) [1, 8]: 89.2% | effect on endosomal 125I-insulin degradation (in words) ([1]; 30 min): no significant effect

CCN1C(=O)C=CC1=O [NEM, N-ethylmaleimide]
125I-insulin degraded (percentage of control) [1, 9]: 23.6% | 125I-insulin degraded (percentage of control) [1, 10]: 26.8% | effect on endosomal 125I-insulin degradation (in words) ([1]; 30 min): significant inhi- bition | effect on endosomal 125I-insulin degradation (in words) ([1]; 30 min, listed as N-ethylmaleimide (NEM)): inhibited markedly

CC[C@@]1([C@@H]2O[C@@H]([C@H]3O[C@@](O)(CO)[C@H](C)C[C@@H]3C)C[C@@H]2C)CC[C@H]([C@]2(C)CC[C@]3(C[C@H](O)[C@@H](C)[C@@H]([C@@H](C)[C@@H](OC)[C@H](C)C(=O)O)O3)O2)O1 [Monensin]
inhibition of 125I-insulin degradation ([1]; 50 µM, 30 min): ~ 80% | 125I-insulin degraded (percentage of control) [1, 11]: 20.6% | effect on endosomal 125I-insulin degradation (in words) ([1]; 30 min): inhibited markedly

Antipain
effect on degradation of mannose-BSA in macrophage endosomes (macrophage endosomes): inhibition of degradation | effect on endosomal 125I-insulin degradation (in words) ([1]; 30 min): no significant effect

Nc1ncnc2c1ncn2[C@@H]1O[C@H](COP(=O)(O)OP(=O)(O)NP(=O)(O)O)[C@@H](O)[C@H]1O [AMP- PNP]
125I-insulin degraded (percentage of control) [1, 7]: 24.5%

125I-insulin: Porcine insulin (26.8 IU/mg, Eli Lilly) radioiodinated by the chloramine T method
125I-insulin degraded (percentage of control) ([2]; Table II, no nucleotide added (minus ATP), 0-30 min): 35.4% | enrichment in GE fraction compared to parent homogenate [3]: 40 + 4 fold | t1/2 of in vivo insulin clearance [4]: 6 min | increase in size of peak eluting at position of radioiodotyrosine (peak III) ([5]; after 15 min incubation, rats given 2 µg 125I-insulin/100 g bw): threefold increase | intact 125I-insulin (acid precipitable) retained in freshly prepared endosomes (insulin receptor; 0 min): 82% | degradation of insulin (insulin receptor; 15 min incubation +ATP): 5.8 ng.mg cell fraction protein-1 | dissociation of insulin from receptor (insulin receptor; 15 min incubation +ATP): 1.7 ng insulin.mg cell fraction pr | loss and degradation of free insulin (insulin receptor; 15 min incubation minus ATP): 2.1 ng.mg cell fraction protein-1 | loss of receptor-bound insulin (insulin receptor; 15 min incubation minus ATP): no loss | internalized ligand dissociated from receptor (insulin receptor; freshly prepared endosomes): 59% | proportion of intact insulin that was receptor-bound (PEG precipitable) (insulin receptor; freshly prepared endosomes, 0 min): 41%

Valinomycin
inhibition of 125I-insulin degradation ([1]; 50 µM, 30 min): 17%

Nc1ncnc2c1ncn2[C@@H]1O[C@H](COP(=O)(O)OP(=O)(O)OP(=O)(O)O)[C@@H](O)[C@H]1O [ATP]
125I-insulin degraded (percentage of control) [1, 7]: 100%

Aprotinin
effect on endosomal 125I-insulin degradation (in words) ([1]; 30 min): no significant effect

Nc1ncnc2c1ncn2[C@@H]1O[C@H](COP(=O)(O)OP(=O)(O)O)[C@@H](O)[C@H]1O [ADP]
125I-insulin degraded (percentage of control) [1, 7]: 40.0%

N=C(N)NC(=O)c1nc(Cl)c(N)nc1N [Amiloride]
125I-insulin degraded (percentage of control) [1, 12]: 96.6% | effect on endosomal 125I-insulin degradation (in words) ([1]; 30 min): little effect

125I-EGF: mouse epidermal growth factor (Collaborative Research) radioiodinated by chloramine T method
degradation within isolated endosomes by acid precipitation [2]: not detectable | ligand dissociated from receptor (EGF receptor): 43% | degradation within isolated endosomes by Sephadex G-50 chromatography ([5]; 0 vs 15 min incubation in cell-free system): not detectable

Leupeptin
effect on degradation of mannose-BSA in macrophage endosomes (macrophage endosomes): inhibition of degradation | effect on endosomal 125I-insulin degradation (in words) ([1]; 30 min): no significant effect

CCN(CC)CCCC(C)Nc1ccnc2cc(Cl)ccc12 (centres unmarked) [Chioroquine, chloroquine]
inhibition of 125I-insulin degradation ([1]; 2 mM, 30 min): ~ 80% | 125I-insulin degraded (percentage of control) [1, 12]: 16.3% | effect on endosomal 125I-insulin degradation (in words) ([1]; 30 min): inhibited markedly

O=C(O)c1cc[c]([Hg][Cl])cc1 [PCMB, p-chloromercuribenzoic acid]
inhibition of 125I-insulin degradation ([1]; 1 mM, 30 min): 100% | 125I-insulin degraded (percentage of control) [1, 8]: 0% | effect on endosomal 125I-insulin degradation (in words) ([1]; 30 min): Significant inhibition | effect on insulin dissociation from receptor (insulin receptor): inhibited

C(=NC1CCCCC1)=NC1CCCCC1 [DCCD, dicyclohexylcarbodiimide]
125I-insulin degraded (percentage of control) [1, 9]: 50.4% | 125I-insulin degraded (percentage of control) [1, 10]: 38.7% | effect on endosomal 125I-insulin degradation (in words) ([1]; 30 min): significant inhi- bition

CO[C@@H]1C[C@@H](C[C@H]2CC[C@H](C)[C@H]([C@@H](C)C(=O)O)O2)O[C@]2(O[C@](C)([C@H]3CC[C@@](C)([C@@H]4O[C@@H]([C@H]5O[C@@](O)(CO)[C@H](C)C[C@@H]5C)C[C@@H]4C)O3)C[C@H]2C)[C@@H]1C [Nigericin]
inhibition of 125I-insulin degradation ([1]; 50 µM, 30 min): ~ 80% | 125I-insulin degraded (percentage of control) [1, 11]: 17.4% | effect on endosomal 125I-insulin degradation (in words) ([1]; 30 min): inhibited markedly | effect on ATP-generated pH gradients of GE fraction [6]: dissipated rapidly

B1: 125I-prolactin: ovine prolactin (30.5 IU/mg) radioiodinated by chloramine T method (protein, UniProt P01240 31-229, looked up)
Prolactin: TPVCPNGPGNCQVSLRDLFDRAVMVSHYIHNLSSEMFNEFDKRYAQGKGFITMALNSCHTSSLPTPEDKEQAQQTHHEVLMSLILGLLRSWNDPLYHLVTEVRGMKGVPDAILSRAIEIEEENKRLLEGMEMIFGQVIPGAKETEPYPVWSGLPSLQTKDEDARHSAFYNLLHCLRRDSSKIDTYLKLLNCRIIYNNNC
modifications: 125I radiolabel
degradation within isolated endosomes by acid precipitation [2]: No degradation | internalized ligand dissociated from receptor (prolactin receptor; after 15 min incubation in cell-free system): 50% | internalized ligand dissociated from receptor (prolactin receptor; before incubation (freshly isolated endosomes)): 60%
